Data taken from ChEMBL document CHEMBL1144493, “Synthesis and biological evaluation of dihydrofuran-fused perhydrophenanthrenes as a new anti-influenza agent having novel structural characteristic” (Bioorg Med Chem, 2007).
Calls of active or inactive are those of the source. The calls are words filed in the database; no cut-off is given here.

Legend:
Influenza A virus [1] = assay: Inhibition of influenza A virus A/Aichi/2/68 virus proliferation in MDCK cells; assay type: functional, organism-based
Influenza A virus [2] = assay: Antiviral activity against influenza virus A virus A/PR/8/34 (H1N1) at 100 uM; assay type: functional, organism-based
Summary of the method: (§1)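 PBS-washed confluent MDCK monolayers were inoculated with virus in serum-free MEM and adsorbed for 45 min at room temperature. They were then cultured in agar medium with drug at 100 µM or 1% DMSO as control. Results are percent of control, mean ± SD of three experiments. Drug stocks were in DMSO, final DMSO <1%.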

Influenza A virus [3] = assay: Anti-influenza activity against influenza A virus A/Aichi/2/68 in MDCK cells administered at 100 uM within 1 hrs post infection; assay type: functional, organism-based
Summary of the method: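 MDCK cells were infected with A/Aichi/2/68 (H3N2) under drug-free conditions and then given drug at 100 µM after delays of 0–10 h at 37 °C. The paper describes a one-step growth design at MOI 5 PFU/cell with 1-h drug treatment. Virus yield was measured by plaque titration after 24 h total, as % of 1% DMSO control, mean ± SD of three experiments.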

Influenza A virus [4] = assay: Antiviral activity against influenza A virus A/USSR/92/77 (H1N1) at 100 uM; assay type: functional, organism-based; summary of the method: as §1
Influenza B virus [5] = assay: Antiviral activity against influenza B virus B/Lee at 100 uM; assay type: functional, organism-based; summary of the method: as §1
Influenza A virus [6] = assay: Inhibition of influenza A virus A/Aichi/2/68 proliferation in MDCK cells at 10 uM relative to control; assay type: functional; set-up: scale not given: the % may be the effect or the level left
MDCK = assay: Cytotoxicity against MDCK cells at 100 uM by MTT assay; assay type: cell-based, Canis lupus familiaris; conditions: dog
Summary of the method: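 Subconfluent MDCK cells (10⁴ cells/well) were exposed for 24 h to compound at 100 or 200 µM in MEM with 2% FBS; control was 1% DMSO. MTT was then added and OD read at 570 nm. Values are mean ± SD of three measurements.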

Influenza B virus [7] = assay: Antiviral activity against influenza B virus B/Singapore/222/79 at 100 uM; assay type: functional; summary of the method: as §1
Influenza A virus [8] = assay: Antiviral activity against influenza A virus A/NWS/33 (H1N1) at 100 uM; assay type: functional, organism-based; summary of the method: as §1

SMILES | Activity (Influenza A virus [1]) | Activity (Influenza A virus [2]) | Activity (Influenza A virus [3]) | Activity (Influenza A virus [4]) | Activity (Influenza B virus [5]) | Activity (Influenza A virus [6]) [%] | Activity (MDCK) | Activity (Influenza B virus [7]) | Activity (Influenza A virus [8])
N#C[C@]12CCC3(OCCO3)C3=CO[C@H](Cc4cc(OC(F)(F)F)ccc41)[C@@H]32 | Dose-dependent effect | Active | Active | Active | Active | 30 | Not Active | Active | Active
CC(C)C(Oc1ccc2c(c1)C[C@H]1OC=C3[C@H]1[C@@]2(C#N)CCCC31OCCO1)(C(C)C)C(C)C | Dose-dependent effect | Active | – | Active | Active | 30 | Not Active | Active | Active
